High-throughput results: PubChem BioAssay, several laboratories
Rows were chosen to be rich in hits. Some 2.5% of all compounds tested hit in one or more screens of this group.
B2AR ag: beta2AR agonists driving receptor internalization, primary screen, cell-based, FAP fluorogen, flow cytometry; Beta-2 adrenergic receptor (Homo sapiens), P07550; Am2.2-beta2AR cells; response, % (no concentration beside the values); 0.43% of 340,000 active;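 active means response above a set limit, near 3 SD of response in nonfluorescent compounds, cut at about 42% in these data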
Target sequence (P07550 whole entry, looked up): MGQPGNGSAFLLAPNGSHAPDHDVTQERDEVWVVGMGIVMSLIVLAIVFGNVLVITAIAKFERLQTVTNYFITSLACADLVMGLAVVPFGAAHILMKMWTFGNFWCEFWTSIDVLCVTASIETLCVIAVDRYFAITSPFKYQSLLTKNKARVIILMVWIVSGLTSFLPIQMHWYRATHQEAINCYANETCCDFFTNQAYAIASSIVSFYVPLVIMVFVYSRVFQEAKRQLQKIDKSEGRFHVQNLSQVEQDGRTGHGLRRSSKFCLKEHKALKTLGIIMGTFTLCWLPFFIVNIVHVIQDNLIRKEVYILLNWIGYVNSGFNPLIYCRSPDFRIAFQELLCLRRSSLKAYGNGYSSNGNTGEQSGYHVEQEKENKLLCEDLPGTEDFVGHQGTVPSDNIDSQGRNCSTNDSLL
NadD block: inhibitors of S. aureus NadD, primary screen, biochemical, colorimetric, uHTS; purified NadD enzyme, colorimetric absorbance read-out; inhibition, % at 20 µM; 0.78% of 360,000 active; AID 602399, 2012; in the data active means inhibition above about 26%
GRK2 inh: compounds blocking aptamer binding on GRK2 – biochemical, human GRK2, bead flow cytometry, HTS, primary screen; 0.59% of 330,000 active; FAM-aptamer displacement from GRK2; inhibition of aptamer binding, % at 10 µM; Beta-adrenergic receptor kinase 1 (Homo sapiens), P25098;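 active means inhibition of aptamer binding above 40%, roughly 3 SD of noise, on plates passing a quality check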;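 further: median bead fluorescence of bound FAM aptamer so fluorescent compounds give negative values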
ABHD5 PLIN5 PPI: ABHD5-PLIN5 interaction inhibitors, primary screen, cell lysate, split luciferase complementation, luminescence; Perilipin-5 (Homo sapiens) + 1-acylglycerol-3-phosphate O-acyltransferase ABHD5 (Homo …; Split G. princeps luciferase complementation, 4 h; inhibition, % at 4 µM; 0.78% of 360,000 active; AID 602281, 2012;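 active means inhibition above the mean inhibition across every tested compound plus 3 SD, cut at about 22% in these data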;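 further: 0% = DMSO only wells and the 100% control is not disclosed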
SENP1 FRET inh: human SENP1 catalytic domain inhibitors, primary screen, biochemical, FRET, uHTS; Sentrin-specific protease 1 (Homo sapiens), Q9P0U3; recombinant SENP1 catalytic domain, CyPet-SUMO1-YPet FRET cleavage; inhibition, % at 10 µM; 0.21% of 360,000 active;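 active means inhibition at least 30% at 10 µM, raw YFP signal under a set limit, fluorescence ratio 0.5 to 1.5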;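 further: 0% = enzyme with DMSO and 100% = no enzyme wells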
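Material: hSENP1 catalytic domain, recombinant; medium: Tris pH 8 with BME, BSA, NP40 and catalase; compound: single concentration of 10 µM compound, 0.5% DMSO final; technique: FRET read of cyan and yellow fluorescence; timing: 50 min enzyme reaction, room temperature, light-protected; reagent: SFCypet-SUMO1-SFYpet substrate at 25 nM; control set: no-enzyme low, enzyme-DMSO high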
GRK2 CP1: GRK2 aptamer-displacing inhibitors, retest, confirmation, biochemical, cherry pick 1, bead flow cytometry; aptamer displacement, % at 10 µM; 4% of 2,000 active; bead-bound GRK2, FAM-aptamer displacement; shares compounds with GRK2 inh; AID 504451, 2011;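 active means aptamer displacement above 40%, near three times the noise of non-fluorescent compounds, on plates passing quality checks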;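 further: negative values mostly reflect intrinsic compound fluorescence rather than true enhancement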
FAM quench CP1: quenches fluorescent RNA aptamer, GRK2 hit artifact | Carboxyfluorescein RNA aptamer on beads, flow cytometry quenching; active compounds read low | shares compounds with GRK2 inh | 2,000 tested, under 10 active | fluorescence response (% of DMSO), % at 10 µM;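 active means compounds that quench the bead-bound fluorescent RNA probe, cutting fluorescence to under half of the solvent control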;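 further: counterscreen run without GRK2 so only probe quenching by compound is measured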
FAM quench DR: quenchers of FAM-labeled RNA aptamer fluorescence, dose response, artefact control for GRK2 aptamer binding project, biochemical, powder set 1, flow cytometry; shares compounds with GRK2 inh; Bead-bound FAM RNA aptamer fluorescence quenching; active compounds read low; fluorescence ratio to DMSO, % at 11.1 µM; 35 tested, under 10 active; AID 588496, 2011;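 active means compounds that dim the fluorescent label, raw bead signal shifting by over 33 units between lowest and highest dose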
* marks the source's active call; other numbers are inactive results.

`Cc1cc(C)c(C)c(S(=O)(=O)N2CCC(C(=O)Nc3ccncc3)CC2)c1C` gave B2AR ag 2.9, NadD block -0.8, GRK2 inh 11.0, ABHD5 PLIN5 PPI 8.0 and SENP1 FRET inh 1.8.
Screening COc1cc(Cl)c([C@@H]2C[C@H]3CN(c4ccccc4)C(=O)[C@]34CCCN24)cc1OC returned B2AR ag 2.6, NadD block -1.7, GRK2 inh 70.0*, ABHD5 PLIN5 PPI 2.2, SENP1 FRET inh 3.0, GRK2 CP1 0.0 and FAM quench CP1 97.0.
CCc1nc2nc(C)c(NS(=O)(=O)c3ccc(C)c(C)c3)c(=O)n2[nH]1 was read as B2AR ag 6.3, NadD block -4.2, GRK2 inh 2.0, ABHD5 PLIN5 PPI 1.3 and SENP1 FRET inh -0.1.
`Cc1sc2nc(CN(Cc3ccccc3)C(=O)NC3CCCCC3)[nH]c(=O)c2c1C` gave B2AR ag -14.9, NadD block -2.2, GRK2 inh 30.0, ABHD5 PLIN5 PPI 4.6, SENP1 FRET inh 0.7, GRK2 CP1 -1.7 and FAM quench CP1 100.8.
Screening Cc1c(NC(=O)Nc2ccccc2[N+](=O)[O-])c(=O)n(-c2ccccc2)n1C returned B2AR ag 3.7, NadD block 1.0, GRK2 inh 13.0, ABHD5 PLIN5 PPI 1.4, SENP1 FRET inh -1.0, GRK2 CP1 1.2 and FAM quench CP1 101.2.
Screening COc1ccc(-c2nn(-c3ccccc3)cc2CNCc2cccnc2)c(F)c1 returned B2AR ag -8.2, NadD block -4.6, GRK2 inh 47.0*, ABHD5 PLIN5 PPI -0.3, SENP1 FRET inh -19.5, GRK2 CP1 -4.2 and FAM quench CP1 100.6.
`O=C(NNC(=O)c1ccccc1O)c1ccc(Cl)c(S(=O)(=O)N2CCc3ccccc32)c1` gave B2AR ag -0.9, NadD block 24.0, GRK2 inh 0.0, ABHD5 PLIN5 PPI -4.1 and SENP1 FRET inh 1.5.
`O=C(Nc1ccnn1C1CCN(Cc2ccc(C#CCCO)cc2)CC1)c1cccc(F)c1` gave B2AR ag 6.9, NadD block -0.7, GRK2 inh 0.0, ABHD5 PLIN5 PPI 5.1 and SENP1 FRET inh 2.9.
For O=C(CCN1CCCCC1)N1CCc2c([nH]c3ccccc23)C1c1cccnc1 (centres undefined) the results were B2AR ag -14.3, NadD block -2.6, ABHD5 PLIN5 PPI 8.2, SENP1 FRET inh -5.2, GRK2 CP1 -3.0 and FAM quench CP1 105.2.
`COCOc1ccc(C=O)c(OCOC)c1` gave B2AR ag -13.1, NadD block 5.5, GRK2 inh 98.0*, ABHD5 PLIN5 PPI 0.6, SENP1 FRET inh 3.8, GRK2 CP1 -1.4 and FAM quench CP1 100.1.
For CCc1ccccc1NC(=O)N1CCCc2ccccc21 the results were B2AR ag 4.5, NadD block -0.9, GRK2 inh 0.0, ABHD5 PLIN5 PPI 4.8 and SENP1 FRET inh 1.4.
O=C(O)c1ccc(Nc2nc3ccccc3nc2NS(=O)(=O)c2cccs2)cc1 was read as B2AR ag 3.1, NadD block -8.3, GRK2 inh 94.0*, ABHD5 PLIN5 PPI -7.0, SENP1 FRET inh -0.4, GRK2 CP1 -7.5 and FAM quench CP1 96.2.
